The target in series [1] is Polymerase acidic protein (Influenza A virus (A/Puerto Rico/8/1934(H1N1)), UniProt P03433). Put plainly: Inhibition of Influenza A virus RNA-dependent RNA polymerase PA N-terminal endonuclease using [6-FAM]AATCGCAGGCAGCACTC[TAM] substrate and measured over 45 mins by fluorescence based assay.
The target in series [2] is Polymerase acidic protein (Influenza A virus (A/Puerto Rico/8/1934(H1N1))) (UniProt P03433).
Series [3] is described as follows: Cytotoxicity in mouse NIH/3T3 cells assessed as reduction in cell viability incubated for 12 hrs by MTT assay. The format is cell-based, NIH3T3. (In general: Tetrazolium assays rely on reduction of a dye to a coloured formazan, in cell work by metabolically active cells.)
Series [4] addresses Carbonic anhydrase 2 (Homo sapiens) (UniProt P00918). Briefly: Inhibition of recombinant human CA2 expressed in Escherichia coli BL21 at 200 uM incubated for 15 mins using p-Nitrophenyl acetate substrate.
Series [5] in a line: Selectivity index, ratio of CC50 for cytotoxicity in mouse NIH/3T3 cells assessed as reduction in cell viability incubated for 12 hrs by MTT assay to EC50 for antiviral activity against Influenza A virus (A/California/04/2009(H1N1)) ATCC VR-1737 infected in MDCK cells assessed as reduction in virus-induced cytopathic effect incubated for 48 hrs by Cell-titer-Glo luminescence assay. Format: toxicity, cell-based. To be noted: read-out: Ratio CC50/EC50.

Series [6] can be described thus: Antiviral activity against Influenza A virus (A/California/04/2009(H1N1)) ATCC VR-1737 infected in MDCK cells assessed as reduction in virus-induced cytopathic effect incubated for 48 hrs by Cell-titer-Glo luminescence assay. The format is functional, cell-based. To be noted: ATCC VR-1737, MDCK. The procedure, abridged:
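MDCK cells at 80% confluence were exposed to virus plus a range of inhibitor concentrations for 48 h at 37 °C, 5% CO2. CPE and cell viability were then read by CellTiter-Glo luminescence.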
A general note: Damage to the host cells serves as the signal in cytopathic effect assays.

Series [7] concerns the target T1, Arginase-1 (Homo sapiens) (UniProt P05089).
T1 sequence (whole entry): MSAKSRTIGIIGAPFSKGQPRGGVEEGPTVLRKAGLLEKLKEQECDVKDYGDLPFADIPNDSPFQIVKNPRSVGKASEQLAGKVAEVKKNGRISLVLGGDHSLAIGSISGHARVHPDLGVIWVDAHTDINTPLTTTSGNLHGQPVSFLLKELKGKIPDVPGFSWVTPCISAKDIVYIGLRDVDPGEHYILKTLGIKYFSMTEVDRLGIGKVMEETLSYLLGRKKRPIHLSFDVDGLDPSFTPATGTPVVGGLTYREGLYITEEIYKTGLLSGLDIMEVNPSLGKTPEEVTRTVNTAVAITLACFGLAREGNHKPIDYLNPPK
Briefly: Inhibition of human Arg1 at 200 uM using thio-arginine substrate incubated for 30 mins by Ellman's reagent based assay. In general terms: Ellman's reagent forms a yellow product with free thiols.

Series [8] has as its target Methionine aminopeptidase 2 (Homo sapiens) (UniProt P50579). Put plainly: Inhibition of recombinant human MetAP2 at 200 uM using Met-AMC as fluorogenic substrate by fluorescence assay.
Series [9] is described as follows: Selectivity index, ratio of CC50 for cytotoxicity in MDCK cells assessed as reduction in cell viability incubated for 12 hrs by MTT assay to EC50 for antiviral activity against Influenza A virus (A/California/04/2009(H1N1)) ATCC VR-1737 infected in MDCK cells assessed as reduction in virus-induced cytopathic effect incubated for 48 hrs by Cell-titer-Glo luminescence assay. The format is toxicity, cell-based. To be noted: dog, read-out: Ratio CC50/EC50.

Series [10] is described as follows: Cytotoxicity in MDCK cells assessed as reduction in cell viability incubated for 12 hrs by MTT assay. Format: cell-based, Canis lupus familiaris. The note with it: dog.
The target of series [11] is Macrophage metalloelastase (Homo sapiens) (UniProt P39900). Put plainly: Inhibition of human recombinant MMP12 at 200 uM incubated for 15 mins using OmniMMP fluorogenic substrate by fluorescence based assay.

Active and inactive are the calls of the source. The calls are words filed in the database; no cut-off is given here.

Chain of Methionine aminopeptidase 2 (Homo sapiens) (P50579 2-478 limits assumed): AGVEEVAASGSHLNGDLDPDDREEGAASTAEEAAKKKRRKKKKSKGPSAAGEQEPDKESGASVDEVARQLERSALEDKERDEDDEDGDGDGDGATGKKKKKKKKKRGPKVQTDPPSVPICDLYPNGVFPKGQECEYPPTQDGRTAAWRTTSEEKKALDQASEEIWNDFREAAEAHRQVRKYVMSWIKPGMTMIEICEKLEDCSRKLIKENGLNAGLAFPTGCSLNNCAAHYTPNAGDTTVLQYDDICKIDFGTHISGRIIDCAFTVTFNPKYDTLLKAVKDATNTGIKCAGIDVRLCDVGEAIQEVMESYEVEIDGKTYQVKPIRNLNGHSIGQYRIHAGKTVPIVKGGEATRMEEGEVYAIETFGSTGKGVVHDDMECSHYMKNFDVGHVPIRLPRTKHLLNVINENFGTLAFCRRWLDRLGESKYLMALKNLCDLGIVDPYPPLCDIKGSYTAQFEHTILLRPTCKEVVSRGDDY
Chain of Macrophage metalloelastase (Homo sapiens) (P39900 106-470 limits assumed): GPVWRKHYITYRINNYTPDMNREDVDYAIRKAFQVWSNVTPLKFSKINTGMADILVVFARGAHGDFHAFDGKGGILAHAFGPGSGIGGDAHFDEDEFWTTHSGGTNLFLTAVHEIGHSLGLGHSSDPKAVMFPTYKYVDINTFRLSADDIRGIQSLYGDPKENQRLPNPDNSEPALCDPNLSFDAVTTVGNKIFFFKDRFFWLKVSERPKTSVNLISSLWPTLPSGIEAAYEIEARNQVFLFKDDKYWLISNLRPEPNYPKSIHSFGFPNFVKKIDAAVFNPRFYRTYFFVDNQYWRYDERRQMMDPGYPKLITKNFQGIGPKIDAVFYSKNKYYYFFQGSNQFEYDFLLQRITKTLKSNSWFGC

On to `O=C(O)c1[nH]c(-c2ccc(Oc3ccccc3)cc2)cc(=O)c1O`, for which the IC50 in series [1] (read-out: IC50) is 25 nM. Further, the ΔTm – broadly, the change in melting temperature against a reference sample – in series [2] stood at 8.1 °C.

Turning to `COc1ccccc1-c1cc(=O)c(O)c(C(=O)O)[nH]1`, the IC50 in series [1] (read-out: IC50) amounted to 2.3 nM. In addition, the ΔTm in [2] amounted to 11.9 °C.

Regarding `O=C(O)c1[nH]c(-c2cccc(Oc3ccccc3)c2)cc(=O)c1O`, the IC50 in [1] (read-out: IC50) turned out to be 14 nM. Further, in [2], the ΔTm stood at 9 °C.

For the compound `Cc1ccccc1-c1cc(=O)c(O)c(C(=O)O)[nH]1`, in series [2], the ΔTm turned out to be 13.2 °C.

As to `CCc1ccccc1-c1cc(=O)c(O)c(C(=O)O)[nH]1`, the IC50 in series [1] (read-out: IC50) and in series [1] (read-out: pIC50 (converted)) was under 2 nM throughout. Further, the thermal shift (ΔTm) in series [2] worked out at 13.1 °C.

For the compound `Cc1cc(C(=O)O)ccc1-c1cc(=O)c(O)c(C(=O)O)[nH]1`, the IC50 in series [1] (read-out: IC50) was 230 nM; in series [1] (read-out: pIC50 (converted)) it was 0.251 nM. Besides, the ΔTm in series [2] was 15.3 °C.

Consider `Cc1ccc(-c2cc(=O)c(O)c(C(=O)O)[nH]2)cc1`, for which the IC50 in [1] (read-out: IC50) turned out to be 7.2 nM. In addition, the ΔTm in [2] was 10.3 °C.

`CC(C)c1cccc(-c2cc(=O)c(O)c(C(=O)O)[nH]2)c1`: the IC50 in series [1] (read-out: IC50) was 6.3 nM. Moreover, the ΔTm in series [2] turned out to be 10.1 °C.

Take `O=C(O)c1[nH]c(-c2ccccc2)cc(=O)c1O`: the IC50 in series [1] (read-out: IC50) came to 5.6 nM. The ΔTm in [2] was 8.5 °C.

With `Cc1cc(-c2nnn[nH]2)ccc1-c1cc(=O)c(O)c(C(=O)O)[nH]1`, the half-maximal cytotoxic concentration (CC50) at 12 h in series [3] and in [10] was over 800000 nM in each case. In addition, the inhibition entry in series [4], in series [7] and in [11] was “inactive” in each case. In addition, the selectivity ratio at 12 h in series [5] and in series [9] was 35 to 75 each time. Further, the concentration for a half-maximal effect (EC50) (commonly the concentration that produces a half-maximal response) in series [6] amounted to 21300 nM. In addition, the figures for the IC50 in series [1] (read-out: IC50) and in series [1] (read-out: pIC50 (converted)) were 110 nM and 0.1 nM, respectively. Moreover, the inhibition (as a rule, the relative decrease from the control value, in per cent) in [8] was found to be 44%. Moreover, in series [2], the ΔTm is 16.5 °C.

Take `O=C(O)c1[nH]c(-c2ccccc2Oc2ccccc2)cc(=O)c1O`: in series [1] (read-out: IC50), the IC50 worked out at 6 nM. The ΔTm in series [2] is 10.4 °C.

As to `O=C1c2c(O)c(=O)ccn2N([C@@H]2c3ccccc3SCc3c2ccc(F)c3F)[C@@H]2COCCN12` [BALOXAVIR], the half-maximal cytotoxic concentration (CC50) (in general, the concentration giving 50% cytotoxicity) at 12 h in [3] was over 800000 nM; in series [10], 20000 nM. Also, the 50% effective concentration (EC50) in [6] turned out to be 2200 nM.

In the case of `O=C(O)c1[nH]c(-c2ccccc2C(F)(F)F)cc(=O)c1O`, the CC50 at 12 h in series [3] and in series [10] was over 800000 nM in each case. Also, the selectivity ratio at 12 h in series [5] and in [9] was 35 to 75 throughout. Besides, the EC50 in [6] is 10400 nM. Also, the IC50 in [1] (read-out: IC50) and in [1] (read-out: pIC50 (converted)) was under 2 nM each time. Further, the ΔTm in [2] amounted to 13.3 °C.

For the compound `O=C(O)c1[nH]c(-c2cccc(-c3nnn[nH]3)c2)cc(=O)c1O`, the IC50 in [1] (read-out: IC50) and in series [1] (read-out: pIC50 (converted)) was under 2 nM each time. In addition, in series [2], the ΔTm turned out to be 12.9 °C.

For `Cc1cc(=O)c(O)c(C(=O)O)[nH]1`, in series [2], the ΔTm was determined as 11.1 °C.

With `O=C(O)c1ccc(-c2cc(=O)c(O)c(C(=O)O)[nH]2)cc1`, the IC50 in series [1] (read-out: IC50) and in series [1] (read-out: pIC50 (converted)) was under 2 nM each time. Also, the shift in melting temperature (ΔTm) in series [2] was found to be 11.9 °C.

As for `O=C(O)c1[nH]c(-c2ccc(-c3nnn[nH]3)cc2C(F)(F)F)cc(=O)c1O`, the cytotoxic concentration (CC50) at 12 h in series [3] and in [10] was over 800000 nM in each case. Further, the inhibition entry in series [4], in series [7], in [8] and in series [11] was “inactive” in each case. Further, the selectivity ratio at 12 h in [5] and in [9] was 35 to 75 throughout. For the same compound, the concentration giving a half-maximal response (EC50) in series [6] amounted to 11500 nM. Moreover, the IC50 in series [1] (read-out: IC50) is 47 nM; in [1] (read-out: pIC50 (converted)), 0.0501 nM. In [2], the thermal shift (ΔTm) was found to be 17.8 °C.

Turning to `CC(C)c1ccccc1-c1cc(=O)c(O)c(C(=O)O)[nH]1`, the IC50 in series [1] (read-out: IC50) was found to be 3.2 nM. For the same compound, the shift in melting temperature (ΔTm) in series [2] was 11.6 °C.

In the case of `O=C(O)c1[nH]c(-c2ccc(-c3nnn[nH]3)cc2)cc(=O)c1O`, the half-maximal cytotoxic concentration (CC50) at 12 h in [3] and in series [10] was over 800000 nM throughout. For the same compound, the selectivity ratio at 12 h in series [5] and in series [9] was over 100 throughout. In addition, the 50% effective concentration (EC50) in series [6] was 7700 nM. Further, the IC50 in [1] (read-out: IC50) and in [1] (read-out: pIC50 (converted)) was under 2 nM each time. Besides, the ΔTm in [2] amounted to 14.1 °C.

`CSc1ccccc1-c1cc(=O)c(O)c(C(=O)O)[nH]1`: the IC50 in series [1] (read-out: IC50) came to 3.2 nM. In series [2], the shift in melting temperature (ΔTm) was found to be 11.8 °C.

As to `Cc1cc(-c2noc(=O)[nH]2)ccc1-c1cc(=O)c(O)c(C(=O)O)[nH]1`, the inhibition entry in series [4], in series [7], in series [8] and in [11] was “inactive” throughout. The results for the IC50 in series [1] (read-out: IC50) and in [1] (read-out: pIC50 (converted)) were 120 nM and 0.126 nM, respectively. In addition, the ΔTm in series [2] was determined as 16.3 °C.

On to `O=C(O)c1cccc(-c2cc(=O)c(O)c(C(=O)O)[nH]2)c1`, for which the IC50 in series [1] (read-out: IC50) stood at 2.3 nM. In series [2], the ΔTm is 11.7 °C.

As for `O=C(O)/C(O)=C/C(=O)C1(Cc2ccc(Cl)cc2)CCN(Cc2ccccc2)CC1`, the CC50 at 12 h in [3] and in series [10] was over 800000 nM each time. Further, the selectivity ratio at 12 h in series [5] and in [9] was 35 to 75 each time. Further, the half-maximal effective concentration (EC50) in series [6] stood at 7400 nM.

On to `Cc1cccc(-c2cc(=O)c(O)c(C(=O)O)[nH]2)c1`, for which, in [1] (read-out: IC50), the IC50 stood at 4.8 nM. In addition, in series [2], the ΔTm was found to be 10.7 °C.
